Screening results: PubChem, several laboratories
Compounds with a hit are over-represented: about 5.8% of the library has one in this group of screens.
RBBP9 inhibitor: human RBBP9 hydrolase inhibition. O75884. recombinant RBBP9, FP-Rh probe fluorescence polarization. inhibition, % at 7.94 µM. hit rate 0.2% among 220,000;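 active = inhibition above the campaign mean of all tested compounds plus 3 SD, cut at about 14% in these data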;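 also: plate controls were DMSO wells with RBBP9 for no effect and wells lacking RBBP9 protein for full effect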
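System: RBBP9 protein | Quantity: 2.5 µM RBBP9 dispensing solution, before mixing | Reagent: FP-Rh probe, 375 nM dispensing solution | Timing: Enzyme-compound preincubation 30 min, then probe labeling 45 min, 25 °C | Measured by: Fluorescence polarization | Read-out: % inhibition | Replication: One well per compound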
WT yeast gro inh: growth inhibition of WT yeast, mitochondrial fusion screen. hit rate 2.1% among 190,000. inhibition, % at 10 µM. AID 1362. mitochondrial fusion phenotypic screen, WT strain; in the data active = inhibition above about 58%; tested in S. cerevisiae
p47phox inh: blocks human p47phox regulatory protein of NADPH oxidases; P14598; AID 1274; inhibition, % at 24.7 µM; hit rate 0.53% among 220,000; p47phox/p22phox peptide binding, fluorescence polarization, 2 h;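 active = inhibition above about 30%, limit read from the data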;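 also: 0% = p47phox with labelled peptide and 100% = labelled peptide alone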
14-3-3 Bad inh: disrupts binding of bovine 14-3-3 zeta to phospho-Bad peptide; P63103; TR-FRET 14-3-3zeta/Dy647-pBad peptide displacement, 1 h; inhibition, % at 21.7 µM; hit rate 0.71% among 220,000; AID 781;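 active = inhibition above about 70%, limit read from the data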;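 also: 0% = full 14-3-3 plus peptide FRET controls and 100% = background without 14-3-3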
KCC2 mod: modulators of human KCC2 chloride dependent transport; hit rate 2.2% among 190,000; Q9H2X9; AID 1456; KCC2 cells, thallium flux FluoZin-2 fluorescence; B-score of Tl+ flux slope (higher = more flux/activation; lower = inhibition) at 10 µM;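 active = thallium flux slope and its plate-corrected score both differing from the plate sample mean at a set confidence after two filtering rounds, in either direction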;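 also: slope of fluorescence scaled to starting intensity during 10 to 20 s after thallium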
ROMK mod: human ROMK K+ channel modulation, primary screen; hit rate 2% among 130,000; Tet-inducible ROMK, thallium flux fluorescence; actives lie on both sides; B-score at 10 µM; P48048;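 active = signal ratio slope over the read window, or its plate-corrected B-score, at least 3 SD from the plate mean, either direction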;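 also: B-score of the F/F0 ratio slope over 7 to 12 s after thallium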
Starred values were filed as active, the others as inactive; x = no result given; + = active, no number; [ ] = remark or other dose.

SMILES	RBBP9 inhibitor	WT yeast gro inh	p47phox inh	14-3-3 Bad inh	KCC2 mod	ROMK mod
O=C(CSc1nc2ccccc2[nH]1)Nc1nc(-c2cccc(Br)c2)cs1	-41	88*	-26	2	0.68	x
c1cc2c(cc1Oc1nc(N3CCOCC3)nc(N3CCOCC3)n1)OCO2	4	-9	-9	7	0.22	-0.55
O=C(O)c1ccccc1Nc1ccc([N+](=O)[O-])cc1C(=O)O	-10	x	-6	5	0.13	0.62
O=C(O)c1c(Cl)nc2ccccn12	-9	5	3	-4	0.55	1.5
Cc1cc(C)cc(NC(=O)C2CCCN2/C=C/C(=O)C(F)(F)F)c1 (stereo unspecified)	-7	-6	-8	-2	-0.15	x
CC(C)N1C(=O)CSC1c1ccc(Br)cc1 (stereo unspecified)	-5	-21	-3	-5	-0.3	0.15
CC1C/C(=N/Nc2nc3ccccc3[nH]2)CC(C)(C)C1 (stereo unspecified)	9	13	-21	4	0.74	-0.24
Cc1c(C(=O)NCCSCc2ccc(Cl)cc2Cl)cccc1[N+](=O)[O-]	0	69*	-10	2	0.92	-0.31
C/C(=N\NC(=S)Nc1cccc(C)c1)c1ccccc1	-7	-3	-5	-10	7.4*	1.4
Cc1csc2c(N3CCC(C(=O)O)CC3)ncnc12	-8	x	-3	4	-1.3	-0.59
CC(=O)N(O)CCCCCNC(=O)CCC(=O)N(O)CCCCCNC(=O)CCC(=O)N(O)CCCCCN	4	13	-1	71*[fluorescence artefact?]	-0.23	x
Cc1c(Cl)cccc1N1CC(C(=O)Nc2nccs2)CC1=O (stereo unspecified)	-2	-18	+	x	x	-1.1
CC(=O)N=Nc1[nH]c(N)c2ccccc12	-5	-4	4	-16	-0.098	1.7
Cc1ccccc1Nc1nc(NCc2ccco2)c2ccccc2n1	-1	79*	-17	4	-0.77	-0.16
C/C(=N\NC(N)=S)c1ccccc1	-1	x	-1	0	-0.048	-1.1
Cc1ccc2cc(CN(C(=O)c3ccco3)c3ccccc3C)c(=O)[nH]c2c1	-4	96*	-9	4	0.78	-0.27
Cc1cc(Oc2nc3c(C)cccn3c(=O)c2/C=C(\C#N)S(=O)(=O)c2ccccc2)ccc1Cl	-9	24	-101	-16	-0.47	x
COc1cc(CNCCc2c[nH]c3ccccc23)ccc1OCc1ccc(F)cc1	0	86*	-9	-5	0.37	-2.1
CC(=O)C1C(c2ccc([N+](=O)[O-])cc2)c2c(noc2C)CC1(C)O (stereo unspecified)	-1	x	-8	-8	0.86	x
CCCCn1c(-c2nn(C)cc2Cl)n[nH]c1=S	-2	5	-19	6	1.4	x
Nn1c(SCc2ccccc2F)nnc1-c1cccnc1	8	x	-13	-11	0.4	x
CC1CCCN(S(=O)(=O)c2ccc(S(=O)(=O)N3CCC4(CC3)OCCO4)cc2)C1 (stereo unspecified)	-1	2	2	10	1	-0.19
Cc1ccccc1OC(=O)n1c(=S)oc2cc(Cl)ccc21	2	20	-17	11	2.6*	1.2
COC(=O)c1ccc(C(C(=O)NCc2ccccc2)N(Cc2ccco2)C(=O)c2cnccn2)cc1 (stereo unspecified)	5	-7	-4	3	x	-0.11
O=C(Nc1ccc(OC(F)(F)F)cc1)Nc1cccc([N+](=O)[O-])c1	-4	80*	-14	4	0.69	x
SMILES	RBBP9 inhibitor	WT yeast gro inh	p47phox inh	14-3-3 Bad inh	KCC2 mod	ROMK mod
O=C(c1ccc(CSc2nc3ccncc3[nH]2)cc1)N1CCCCC1	-7	4	-3	48	0.032	-0.045
Cc1c(CN(C)C)c2c(n1Cc1ccccc1)C(=O)c1ccc(Br)cc1-2	-7	82*	-22	-5	x	-0.1
O=C1c2ccccc2C(=O)N1CCN1CCCCC1	-6	66*	-16	2	0.41	x
O=C(c1ccco1)N1CCN(Cc2nc(Cc3ccccc3)no2)CC1	-1	-6	131*	4	1.2	1.3
COC(=O)c1sccc1NC(=S)N1C(C)CCCC1C (stereo unspecified)	-2	0	-3	-9	-1.4	-1
O=C1c2ccccc2C(Nc2ccc(S(=O)(=O)N3CCOCC3)cc2)N1Cc1ccco1 (stereo unspecified)	6	-3	-24	-3	-0.53	x
COc1ccc(/C=C2\CCCC3C2=NC(=S)NC3c2ccc(OC)cc2)cc1 (stereo unspecified)	-8	72*	-9	-1	-0.3	-0.37
CC(=O)n1cc([C@H]2C=C(C(=O)NCc3ccccc3)O[C@@H](OCc3ccc(CO)cc3)C2)c2ccccc21	-18	0	-74	-1	-2.8*	x
COc1ccc(NC(=O)C(=O)NNC(=O)C(C)Oc2ccc(Cl)cc2Cl)cc1 (stereo unspecified)	-13	15	-13	-6	76*	4.8*
CC1CCN(C(=O)C2CCN(C(=O)c3cc4sccc4n3Cc3ccc(F)cc3)CC2)CC1	7	52	-9	33	x	-2.9
O=S(=O)(c1cnc(Cl)c(Cl)c1)N1CCN(c2ncccn2)CC1	-4	x	-7	1	1.6	x
COc1ccc(/C=C/c2ccncc2)cc1	-7	19	-15	0	0.48	x
COc1ccc(CCNC(=S)Nc2ccccc2)cc1	-4	x	-2	0	0.046	x
CC(C1CC1)N(Cc1ccccc1)C(=S)Nc1cccc(C(F)(F)F)c1 (stereo unspecified)	-9	76*	-12	-6	-0.46	-1
Cc1ccc(OCC(O)CN2CCN(Cc3ccc4c(c3)OCO4)CC2)c(C)c1 (stereo unspecified)	-6	50	1	77*	0.25	x
CCOCc1cc(=O)[nH]c(SC)n1	-1	x	-17	6	1.5	x
Cn1nc(NC(=O)CC23CC4CC(CC(C4)C2)C3)c2c(F)cccc21	-6	x	-10	3	-2.2	-1.1
Cc1ccc2sc(N(CCCN(C)C)C(=O)c3nc4ccccc4s3)nc2c1C	2	59*	32*	21	1.4	-1.4
Cn1c(=O)c2c(ncn2CC(=O)N/N=C/c2ccc(Br)s2)n(C)c1=O	-7	7	-23	-2	0.56	x
CCOC(=O)c1ccc(NC(=S)N2CCSC2c2ccc(Cl)cc2)cc1 (stereo unspecified)	-7	60*	-5	-2	-0.026	x
CCCCCCn1c(N2CCN(c3ccccc3)CC2)nc2c1c(=O)n(C)c(=O)n2C	-1	66*	-11	-5	x	-0.24
COc1cccc(NC(=O)NCCCSC2CCCCC2)c1	-4	1	-5	-17	0.11	x
O=c1c2ccccc2nc2c3ccccc3c(NCCN3CCOCC3)nn12	-7	-4	-13	5	-0.087	-1.8
Cc1cccc(-c2cc3nc4c(c(N5CCOCC5)n3n2)CCCC4)c1	1	69*	-28	-5	0.028	x
O=C1C(=Cc2cccn2-c2ccccc2)C(=O)c2ccccc21	-6	8	33*	82*[fluorescence artefact?]	1.3	-1.1
O=C(COC(=O)c1ccc([N+](=O)[O-])s1)Nc1ccccc1	-1	70*	-1	-18	-0.035	-0.52
